Active and inactive are the calls of the source. The rule behind the calls is not given here.
How the values were obtained:
HL-60 [1] = assay: Growth inhibition of human HL-60 cells after 72 hrs by trypan blue dye based assay; format: functional; conditions: for GI50: Homo sapiens, HL-60
In short: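 HL-60 leukemia cells were exposed to compound for 72 h. Growth inhibition is reported as IG50 (half the growth inhibition concentration), as means plus SD of three independent experiments.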

Histone deacetylase 1 [2] = molecular target: T1, Histone deacetylase 1 (Homo sapiens, UniProt Q13547); assay: Inhibition of recombinant full length C-terminal FLAG/His-tagged human HDAC1 expressed in baculovirus infected Sf9 cells using Boc-Lys(Ac)-AMC as substrate preincubated for 15 mins followed by substrate addition and measured after 60 mins by fluorescence based assay
[3] = molecular target: T2, Protein deacetylase HDAC6 (Homo sapiens, UniProt Q9UBN7); assay: Inhibition of recombinant full length C-terminal FLAG-tagged human HDAC6 expressed in baculovirus infected Sf9 cells using Boc-Lys(Ac)-AMC as substrate preincubated for 15 mins followed by substrate addition and measured after 60 mins by fluorescence based assay
T2 sequence (Q9UBN7 whole entry): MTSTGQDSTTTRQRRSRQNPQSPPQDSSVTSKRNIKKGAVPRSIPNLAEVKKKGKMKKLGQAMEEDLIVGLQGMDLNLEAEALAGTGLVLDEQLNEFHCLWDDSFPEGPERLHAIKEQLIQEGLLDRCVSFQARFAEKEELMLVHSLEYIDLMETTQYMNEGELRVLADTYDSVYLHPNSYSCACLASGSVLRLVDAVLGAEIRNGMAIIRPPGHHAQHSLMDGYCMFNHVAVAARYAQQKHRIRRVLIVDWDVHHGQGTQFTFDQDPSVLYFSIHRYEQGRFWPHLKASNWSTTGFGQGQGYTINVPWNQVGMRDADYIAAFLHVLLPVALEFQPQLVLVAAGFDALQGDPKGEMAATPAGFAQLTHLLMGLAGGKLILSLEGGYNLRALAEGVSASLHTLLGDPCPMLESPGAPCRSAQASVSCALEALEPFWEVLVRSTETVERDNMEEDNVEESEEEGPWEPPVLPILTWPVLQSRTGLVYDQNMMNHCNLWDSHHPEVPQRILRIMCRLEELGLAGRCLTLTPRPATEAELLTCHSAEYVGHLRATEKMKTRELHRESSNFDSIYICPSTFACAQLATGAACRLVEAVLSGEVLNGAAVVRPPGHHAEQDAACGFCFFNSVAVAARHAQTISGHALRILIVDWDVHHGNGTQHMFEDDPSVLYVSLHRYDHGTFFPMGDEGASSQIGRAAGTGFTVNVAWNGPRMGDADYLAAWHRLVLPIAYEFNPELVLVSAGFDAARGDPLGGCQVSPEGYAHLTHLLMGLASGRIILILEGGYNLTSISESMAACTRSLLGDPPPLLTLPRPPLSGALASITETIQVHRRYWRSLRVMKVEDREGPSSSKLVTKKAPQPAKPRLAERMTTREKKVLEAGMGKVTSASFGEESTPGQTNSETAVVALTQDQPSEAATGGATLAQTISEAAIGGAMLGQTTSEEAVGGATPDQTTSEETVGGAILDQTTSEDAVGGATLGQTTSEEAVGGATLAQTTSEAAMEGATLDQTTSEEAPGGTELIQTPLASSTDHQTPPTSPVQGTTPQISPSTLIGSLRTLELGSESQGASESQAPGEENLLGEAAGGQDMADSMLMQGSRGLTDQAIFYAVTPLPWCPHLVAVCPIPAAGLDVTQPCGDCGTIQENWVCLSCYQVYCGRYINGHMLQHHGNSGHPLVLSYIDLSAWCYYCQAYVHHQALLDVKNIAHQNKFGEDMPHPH

[4] = molecular target: Histone deacetylase 3/Nuclear receptor corepressor 2 (HDAC3/NCoR2) (Homo sapiens, UniProt O15379); assay: Inhibition of C-terminal His-tagged recombinant human HDAC3 (1 to 428 residues)/N-terminal GST-tagged recombinant human NCoR2 (395 to 489 residues) co-expressed in baculovirus infected Sf9 cells using Boc-Lys(Ac)-AMC as substrate preincubated for 15 mins followed by substrate addition and measured after 60 mins by fluorescence based assay
Histone deacetylase 2 [5] = molecular target: T3, Histone deacetylase 2 (Homo sapiens, UniProt Q92769); assay: Inhibition of recombinant full length C-terminal FLAG-tagged human HDAC2 expressed in baculovirus infected Sf9 cells using Boc-Lys(Ac)-AMC as substrate preincubated for 15 mins followed by substrate addition and measured after 60 mins by fluorescence based assay
HL-60 [6] = assay: Induction of apoptosis in human HL-60 cells assessed as necrotic cells at 40 uM incubated for 24 hrs by propidium iodide and annexin-V FITC staining based FACS analysis (reference value: 0.1 %); format: functional
MCF7 = assay: Antiproliferative activity against human MCF7 cells assessed as cell growth inhibition incubated for 96 hrs by MTT assay; format: functional
A549 = assay: Antiproliferative activity against human A549 cells assessed as cell growth inhibition incubated for 96 hrs by MTT assay; format: functional
HL-60 [7] = assay: Induction of apoptosis in human HL-60 cells assessed as late apoptotic cells at 20 uM incubated for 24 hrs by propidium iodide and annexin-V FITC staining based FACS analysis (reference value: 1.7 %); format: functional
HL-60 [8] = assay: Induction of apoptosis in human HL-60 cells assessed as viable cells at 20 uM incubated for 24 hrs by propidium iodide and annexin-V FITC staining based FACS analysis (reference value: 96.3 %); format: functional; conditions: read-out: Activity
HL-60 [9] = assay: Induction of apoptosis in human HL-60 cells assessed as late apoptotic cells at 40 uM incubated for 24 hrs by propidium iodide and annexin-V FITC staining based FACS analysis (reference value: 1.7 %); format: functional
HL-60 [10] = assay: Induction of apoptosis in human HL-60 cells assessed as early apoptotic cells at 20 uM incubated for 24 hrs by propidium iodide and annexin-V FITC staining based FACS analysis (reference value: 2.0 %); format: functional
Histone deacetylase 1 [11] = molecular target: T1, Histone deacetylase 1; assay: Inhibition of HDAC1 in human HL-60 cells assessed as increase in Ac-H3 level at 2 uM incubated for 24 hrs by Western blot analysis; format: cell-based
In short: (§1)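 Compound given to HL-60 cells for 24 h at the stated concentrations, then lysed. Acetyl-histone H3 and acetyl-α-tubulin levels were read by Western blot, with total H3, α-tubulin or β-actin as references.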

HCT-116 = assay: Antiproliferative activity against human HCT-116 cells assessed as cell growth inhibition incubated for 96 hrs by MTT assay; format: functional
[12] = Antiproliferative activity against mouse LL/2 cells assessed as cell growth inhibition incubated for 96 hrs by MTT assay; format: functional, Lewis lung carcinoma
HL-60 [13] = assay: Induction of apoptosis in human HL-60 cells assessed as early apoptotic cells at 40 uM incubated for 24 hrs by propidium iodide and annexin-V FITC staining based FACS analysis (reference value: 2.0 %); format: functional
HL-60 [14] = assay: Induction of apoptosis in human HL-60 cells assessed as necrotic cells at 20 uM incubated for 24 hrs by propidium iodide and annexin-V FITC staining based FACS analysis (reference value: 0.1 %); format: functional
HL-60 [15] = assay: Induction of apoptosis in human HL-60 cells assessed as viable cells at 40 uM incubated for 24 hrs by propidium iodide and annexin-V FITC staining based FACS analysis (reference value: 96.3 %); format: functional; conditions: read-out: Activity
HL-60 [16] = assay: Induction of apoptosis in human HL-60 cells assessed as viable cells at 20 uM incubated for 24 hrs by propidium iodide and annexin-V FITC staining based FACS analysis (reference value: 93.9 %); format: functional; conditions: read-out: Activity
HL-60 [17] = assay: Induction of apoptosis in human HL-60 cells assessed as late apoptotic cells at 20 uM incubated for 24 hrs by propidium iodide and annexin-V FITC staining based FACS analysis (reference value: 3.7 %); format: functional
HL-60 [18] = assay: Induction of apoptosis in human HL-60 cells assessed as necrotic cells at 20 uM incubated for 24 hrs by propidium iodide and annexin-V FITC staining based FACS analysis (reference value: 0.5 %); format: functional
Histone deacetylase 1 [19] = molecular target: T1, Histone deacetylase 1; assay: Inhibition of HDAC1 in human HL-60 cells assessed as increase in Ac-H3 level at 20 uM incubated for 24 hrs by Western blot analysis; format: cell-based; in short: as §1
[20] = molecular target: Histone deacetylase 3 (Homo sapiens) (UniProt O15379); assay: Inhibition of HDAC3 in human HL-60 cells assessed as increase in Ac-H3 level at 20 uM incubated for 24 hrs by Western blot analysis; format: cell-based; in short: as §1
HL-60 [21] = assay: Induction of apoptosis in human HL-60 cells assessed as early apoptotic cells at 20 uM incubated for 24 hrs by propidium iodide and annexin-V FITC staining based FACS analysis (reference value: […]); format: functional
Histone deacetylase 2 [22] = molecular target: T3, Histone deacetylase 2; assay: Inhibition of HDAC2 in human HL-60 cells assessed as increase in Ac-H3 level at 20 uM incubated for 24 hrs by Western blot analysis; format: cell-based; in short: as §1
[23] = Antitumor activity against mouse LL/2 cells inoculated in C57BL/6J mouse assessed as reduction of tumor weight at 25 mg/kg, ip administered for 12 days measured at day 14 (reference value: 0.98 +/- 0.07 g); format: functional, Lewis lung carcinoma; conditions: time 12 day
[24] = Toxicity in mouse LL/2 cells inoculated C57BL/6J mouse assessed as effect on body weight by measuring end body weight at 25 mg/kg, ip administered for 12 days and measured for every 2 days (reference value: 18.1 +/- 0.2 g); format: organism-based; conditions: in vivo, 288 h, time 12 day
[25] = Toxicity in mouse LL/2 cells inoculated C57BL/6J mouse assessed as effect on body weight by measuring initial body weight at 25 mg/kg, ip administered for 12 days measured for every 2 days (reference value: 18.4 +/- 0.4 g); format: organism-based; conditions: in vivo, 288 h, time 12 day

T3 sequence (Q92769 whole entry): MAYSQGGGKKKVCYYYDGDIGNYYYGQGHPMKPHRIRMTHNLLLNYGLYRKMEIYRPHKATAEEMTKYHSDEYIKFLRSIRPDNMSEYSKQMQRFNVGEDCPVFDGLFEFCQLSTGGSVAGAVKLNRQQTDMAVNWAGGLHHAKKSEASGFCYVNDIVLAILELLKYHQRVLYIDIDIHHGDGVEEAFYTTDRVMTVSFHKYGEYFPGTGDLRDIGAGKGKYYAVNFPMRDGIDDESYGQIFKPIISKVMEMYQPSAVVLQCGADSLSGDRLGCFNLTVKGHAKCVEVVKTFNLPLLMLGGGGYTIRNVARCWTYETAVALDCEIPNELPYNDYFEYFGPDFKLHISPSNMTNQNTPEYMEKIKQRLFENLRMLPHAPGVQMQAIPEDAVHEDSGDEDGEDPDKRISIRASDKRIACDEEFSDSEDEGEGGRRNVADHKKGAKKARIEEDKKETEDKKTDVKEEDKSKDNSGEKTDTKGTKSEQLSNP
Chain of Histone deacetylase 3/Nuclear receptor corepressor 2 (HDAC3/NCoR2) (O15379 whole entry, the tested form may be a part): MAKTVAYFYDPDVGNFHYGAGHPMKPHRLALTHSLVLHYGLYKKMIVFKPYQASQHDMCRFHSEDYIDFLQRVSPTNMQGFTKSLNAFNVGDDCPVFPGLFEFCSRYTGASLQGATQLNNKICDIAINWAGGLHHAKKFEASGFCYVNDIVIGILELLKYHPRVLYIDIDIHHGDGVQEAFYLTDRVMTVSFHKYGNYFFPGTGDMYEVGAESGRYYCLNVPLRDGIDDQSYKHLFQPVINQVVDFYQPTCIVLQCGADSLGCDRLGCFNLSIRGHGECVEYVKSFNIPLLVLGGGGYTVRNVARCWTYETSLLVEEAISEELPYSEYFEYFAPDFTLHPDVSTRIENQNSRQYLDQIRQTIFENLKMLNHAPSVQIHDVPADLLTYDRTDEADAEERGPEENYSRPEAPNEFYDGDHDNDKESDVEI
Chain of Histone deacetylase 3/Nuclear receptor corepressor 2 (HDAC3/NCoR2) (Q9Y618 whole entry, further chain, the tested form may be a part): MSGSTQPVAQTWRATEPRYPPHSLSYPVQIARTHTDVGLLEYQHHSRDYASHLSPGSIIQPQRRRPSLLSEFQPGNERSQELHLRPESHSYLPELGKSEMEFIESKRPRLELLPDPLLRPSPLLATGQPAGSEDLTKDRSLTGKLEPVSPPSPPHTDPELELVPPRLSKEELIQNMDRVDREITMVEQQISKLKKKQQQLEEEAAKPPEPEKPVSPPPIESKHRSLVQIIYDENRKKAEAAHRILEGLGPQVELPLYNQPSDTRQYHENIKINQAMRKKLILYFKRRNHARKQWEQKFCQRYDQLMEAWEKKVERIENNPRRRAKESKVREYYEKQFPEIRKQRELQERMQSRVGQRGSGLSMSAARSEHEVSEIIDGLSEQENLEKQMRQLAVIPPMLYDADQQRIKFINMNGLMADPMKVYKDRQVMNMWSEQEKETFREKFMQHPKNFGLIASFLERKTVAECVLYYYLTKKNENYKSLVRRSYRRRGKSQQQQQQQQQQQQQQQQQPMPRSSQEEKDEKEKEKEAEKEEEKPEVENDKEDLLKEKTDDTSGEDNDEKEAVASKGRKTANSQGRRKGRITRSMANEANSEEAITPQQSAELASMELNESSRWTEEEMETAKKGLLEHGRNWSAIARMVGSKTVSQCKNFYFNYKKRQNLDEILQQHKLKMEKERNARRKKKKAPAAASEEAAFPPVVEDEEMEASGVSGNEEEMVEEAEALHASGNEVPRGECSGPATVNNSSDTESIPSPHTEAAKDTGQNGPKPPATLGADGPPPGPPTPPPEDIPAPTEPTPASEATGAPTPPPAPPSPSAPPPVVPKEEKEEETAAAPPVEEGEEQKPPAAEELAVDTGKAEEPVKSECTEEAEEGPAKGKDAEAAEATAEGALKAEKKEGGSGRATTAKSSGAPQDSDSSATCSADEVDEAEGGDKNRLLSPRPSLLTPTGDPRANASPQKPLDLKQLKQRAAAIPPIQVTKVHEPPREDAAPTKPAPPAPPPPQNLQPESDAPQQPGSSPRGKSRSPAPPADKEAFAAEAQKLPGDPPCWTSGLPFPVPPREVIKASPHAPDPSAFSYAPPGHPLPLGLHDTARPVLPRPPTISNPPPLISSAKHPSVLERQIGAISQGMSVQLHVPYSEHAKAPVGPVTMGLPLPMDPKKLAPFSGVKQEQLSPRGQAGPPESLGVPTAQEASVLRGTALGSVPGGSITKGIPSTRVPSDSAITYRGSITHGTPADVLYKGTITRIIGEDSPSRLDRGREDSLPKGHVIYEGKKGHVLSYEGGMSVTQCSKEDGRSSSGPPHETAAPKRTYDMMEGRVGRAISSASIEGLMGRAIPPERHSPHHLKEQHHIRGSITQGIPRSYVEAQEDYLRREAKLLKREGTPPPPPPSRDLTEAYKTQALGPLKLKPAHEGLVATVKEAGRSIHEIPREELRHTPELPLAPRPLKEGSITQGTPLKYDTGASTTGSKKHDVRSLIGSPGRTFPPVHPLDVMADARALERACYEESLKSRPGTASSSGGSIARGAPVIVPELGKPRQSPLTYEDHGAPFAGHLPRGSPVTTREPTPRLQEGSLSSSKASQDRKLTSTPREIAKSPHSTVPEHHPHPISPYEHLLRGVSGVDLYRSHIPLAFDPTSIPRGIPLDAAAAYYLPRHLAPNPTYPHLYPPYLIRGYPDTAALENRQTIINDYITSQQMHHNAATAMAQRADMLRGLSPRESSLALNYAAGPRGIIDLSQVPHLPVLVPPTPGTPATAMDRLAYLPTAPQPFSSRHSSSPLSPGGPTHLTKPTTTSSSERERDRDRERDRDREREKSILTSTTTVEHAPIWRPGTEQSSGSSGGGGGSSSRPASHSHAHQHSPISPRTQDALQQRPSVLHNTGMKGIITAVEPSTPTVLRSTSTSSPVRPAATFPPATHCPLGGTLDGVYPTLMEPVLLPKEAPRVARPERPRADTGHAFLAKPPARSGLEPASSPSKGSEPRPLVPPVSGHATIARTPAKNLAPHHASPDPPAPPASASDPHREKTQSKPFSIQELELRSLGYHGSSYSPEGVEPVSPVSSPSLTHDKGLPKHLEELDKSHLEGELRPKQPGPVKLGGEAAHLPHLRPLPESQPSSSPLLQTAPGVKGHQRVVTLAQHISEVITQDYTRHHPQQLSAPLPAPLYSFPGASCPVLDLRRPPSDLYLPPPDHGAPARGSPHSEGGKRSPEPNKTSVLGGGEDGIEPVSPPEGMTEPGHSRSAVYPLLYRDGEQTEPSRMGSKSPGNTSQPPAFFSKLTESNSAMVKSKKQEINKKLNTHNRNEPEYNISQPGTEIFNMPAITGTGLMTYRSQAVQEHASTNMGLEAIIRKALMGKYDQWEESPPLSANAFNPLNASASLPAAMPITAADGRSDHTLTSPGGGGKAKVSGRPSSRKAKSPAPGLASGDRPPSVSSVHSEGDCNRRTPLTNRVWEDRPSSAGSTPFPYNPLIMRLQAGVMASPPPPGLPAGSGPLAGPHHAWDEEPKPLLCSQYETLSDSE
Chain of Histone deacetylase 3 (Homo sapiens) (O15379 whole entry): as the sequence (O15379 whole entry, the tested form may be a part) above
T1 sequence (Q13547 whole entry): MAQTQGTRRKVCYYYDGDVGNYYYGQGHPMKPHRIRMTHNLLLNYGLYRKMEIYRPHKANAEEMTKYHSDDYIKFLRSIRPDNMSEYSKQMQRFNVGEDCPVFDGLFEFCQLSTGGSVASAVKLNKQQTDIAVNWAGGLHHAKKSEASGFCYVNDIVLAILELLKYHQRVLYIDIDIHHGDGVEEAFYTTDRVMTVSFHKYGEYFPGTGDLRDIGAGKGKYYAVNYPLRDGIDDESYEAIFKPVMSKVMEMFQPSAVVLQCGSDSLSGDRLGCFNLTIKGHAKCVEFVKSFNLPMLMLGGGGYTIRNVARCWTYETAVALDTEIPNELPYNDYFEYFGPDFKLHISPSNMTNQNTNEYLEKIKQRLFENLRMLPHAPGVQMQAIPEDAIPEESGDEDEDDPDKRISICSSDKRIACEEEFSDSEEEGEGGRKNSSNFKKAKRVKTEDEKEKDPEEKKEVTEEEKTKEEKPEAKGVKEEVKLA

IC50 (Histone deacetylase 1 [2])	IC50 [3]	IC50 [4]	IC50 (Histone deacetylase 2 [5])	GI50 (HL-60 [1])	SMILES	IG50 (HL-60 [1])	also measured
> 10 µM	> 10 µM	> 10 µM	> 10 µM	–	Nc1ccccc1NC(=O)CCNC(=O)/C(Cc1ccc(O)c(Br)c1)=N/O	>40 µM	–
> 10 µM	> 10 µM	1.43 µM	9.76 µM	–	Nc1ccccc1NC(=O)CCCCNC(=O)/C(Cc1ccc(O)c(Br)c1)=N/O	>40 µM	–
–	–	–	–	–	Nc1cc(F)ccc1NC(=O)/C=C/c1cnn(C/C=C/c2ccccc2)c1	6.1 µM	Activity (HL-60 [6]): 2.9%; IG50 (MCF7): 30 µM; IG50 (A549): 28.3 µM; Activity (HL-60 [7]): 7.2%; viability at 20 µM (HL-60 [8]): 89.3%; Activity (HL-60 [9]): 17.2%; Activity (HL-60 [10]): 3%; inhibition (Histone deacetylase 1 [11]): inactive; IG50 (HCT-116): 22 µM; IG50 [12]: 10.8 µM; Activity (HL-60 [13]): 4.8%; Activity (HL-60 [14]): 0.5%; viability at 40 µM (HL-60 [15]): 75.1%
> 10 µM	> 10 µM	> 10 µM	> 10 µM	11.8 µM	O=C(O)CCNC(=O)/C(Cc1ccc(O)c(Br)c1)=N/O	–	viability at 20 µM (HL-60 [16]): 94.2%; Activity (HL-60 [17]): 3.4%; Activity (HL-60 [18]): 0.2%; inhibition (Histone deacetylase 1 [19]): inactive; inhibition [20]: inactive; Activity (HL-60 [21]): 2.2%; inhibition (Histone deacetylase 2 [22]): inactive
> 10 µM	> 10 µM	> 10 µM	> 10 µM	36 µM	CCCCNC(=O)/C(Cc1ccc(O)c(Br)c1)=N/O	–	–
> 10 µM	> 10 µM	> 10 µM	> 10 µM	–	Nc1ccccc1NC(=O)CNC(=O)/C(Cc1ccc(O)c(Br)c1)=N/O	>40 µM	–
–	–	–	–	–	O=C(CCCCCCC(=O)Nc1ccccc1)NO [VORINOSTAT]	–	Activity [23]: 0.55 g; Activity [24]: 18.1 g; Activity [25]: 17.9 g
1.01 µM	> 10 µM	> 10 µM	> 10 µM	–	O=C(CCCNC(=O)/C(Cc1ccc(O)c(Br)c1)=N/O)NO	>40 µM	–
> 10 µM	> 10 µM	> 10 µM	> 10 µM	13.5 µM	CCCNC(=O)/C(Cc1ccc(O)c(Br)c1)=N/O	–	viability at 20 µM (HL-60 [16]): 95.5%; Activity (HL-60 [17]): 2.5%; Activity (HL-60 [18]): 0.2%; inhibition (Histone deacetylase 1 [19]): inactive; inhibition [20]: inactive; Activity (HL-60 [21]): 1.8%; inhibition (Histone deacetylase 2 [22]): inactive
> 10 µM	> 10 µM	> 10 µM	> 10 µM	20 µM	O=C(NCCO)/C(Cc1ccc(O)c(Br)c1)=N/O	–	viability at 20 µM (HL-60 [16]): 94.4%; Activity (HL-60 [17]): 3.7%; Activity (HL-60 [18]): 0.1%; inhibition (Histone deacetylase 1 [19]): inactive; inhibition [20]: inactive; Activity (HL-60 [21]): 1.7%; inhibition (Histone deacetylase 2 [22]): inactive
0.436 µM	1.29 µM	0.249 µM	> 10 µM	–	O=C(CCCCNC(=O)/C(Cc1ccc(O)c(Br)c1)=N/O)NO	>40 µM	–
> 10 µM	> 10 µM	1.83 µM	> 10 µM	–	Nc1ccccc1NC(=O)CCCNC(=O)/C(Cc1ccc(O)c(Br)c1)=N/O	>40 µM	–
2.93 µM	> 10 µM	1.23 µM	9.21 µM	–	O=C(CNC(=O)/C(Cc1ccc(O)c(Br)c1)=N/O)NO	>40 µM	–

Reference: ChEMBL document CHEMBL4673384, “Studying Histone Deacetylase Inhibition and Apoptosis Induction of Psammaplin A Monomers with Modified Thiol Group” (ACS Med Chem Lett, 2021)
